Results on 49 sequences are retold here after the EternaBench riboswitch data.

This data set deals with MS2 coat protein. As to the kind of experiment: apparent Kd, MS2 coat protein; higher = weaker binding; RNA-MaP array; FMN 200 µM where present. An outline of the steps: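 Green signal was scaled to red-channel RNA signal and control-cluster median Fmax, and the apparent Kd was taken as the median of filtered per-cluster binding-curve fits. The binding series used SNAP-549-labelled MS2 coat protein from 0.7 or 1.5 nM, doubling to 3 µM, on designs transcribed by stalled E. coli RNA polymerase on Illumina sequencing-chip clusters. Each series ran without and then with constant ligand in 100 mM Tris-HCl pH 7.5, 80 mM KCl, 4 mM MgCl2, BSA, DTT, yeast tRNA and Tween-20.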

Where [1] appears, read: designed as: OFF switch for flavin mononucleotide, no ligand.
Setting [2] is: ligand present: flavin mononucleotide, designed as: OFF switch for flavin mononucleotide.
Setting [3] is: designed as: ON switch for flavin mononucleotide, no ligand.
The mark [4] stands for this setting: ligand present: flavin mononucleotide, designed as: ON switch for flavin mononucleotide.

With “AUCAUGAGAGGAUAUACAUGAGGAUCACCCAUGUGGUAAACACCAUGAGCUCAUUUACGUAGAAGGCUCAUUUG”, the “apparent Kd” value reads like this: under setting [1], 0.0276 µM; under setting [2], 0.0611 µM. In the same order, the values of “CUGUUACAUGAGGAUCACCCAUGUCAGGAUAUUUCUAUAGCGUCCUGCCGACGCAUAGAAAGAAGGGAUGGUGA” are 0.0486 µM and 0.0838 µM. Take “GCCAUCUCAUGAGGAUAUGCUCCCGUUUCGGGAGCAGAAGGCAUGUCAUAAGACAUGAGGAUCACCCAUGUAGUUAAGAUGGCA”: the “apparent Kd” value stood at 0.286 µM under setting [3] and 0.0118 µM under setting [4]. With “CCCGGGUUAGGAUAUUUGGGCCCGGGCGAACGCCCGGGCCCGGAGAAGGGACAUGAGGAUCACCCAUGUCCGGG”, the “apparent Kd” value under setting [1] is 0.0212 µM and the “apparent Kd” value under setting [2] came out at 0.0192 µM.

Take “GGGUCAACAUGAGGAUCACCCAUGUAGGAUAUCGCUAUUGUAAUCAUGAAACAUGAUUACAAUAGCGAGAAGGACAUAUGCGGG”: the “apparent Kd” value came to 0.042 µM under setting [1] and 0.0741 µM under setting [2]. “UGACUGCGUAGAAUUAGCAGCUGACAGGAUAUGACAUGAGGAUCACCCAUGUGAAAUAAGAAGAGUCAGAAGGGUCACGACACA”: the “apparent Kd” value turned out to be 0.00951 µM under setting [1] and 0.00879 µM under setting [2].

For “CACGGUGAUGUAGGAUAUACGCUGGAAUACAGCGUAGAAGGACAUGAGGAUCACCCAUGUAGAGUGUCUCCAAAUAACACCGUG”, the “apparent Kd” value reads like this: under setting [1], 0.043 µM; under setting [2], 0.293 µM. In the same order, the values of “UUAUACGUUGAGGAUAUGCGAAUUAGUAUAGUUGCAGAAGGCGAUACAUGAGGAUCACCCAUGUUUAUGGGCAU” are 0.194 µM and 0.341 µM. With “GUGGUCAGACAUGAGGAUCACCCAUGUGGAAUAAAUAAGGUACAGGAUAUCUAAUAUAGGAUAUAAGAGAAGGGUAGGUUGGUG”, the “apparent Kd” value under setting [3] was 0.0754 µM and the “apparent Kd” value under setting [4] was 0.0784 µM. Turning to “ACUGGUCGAGGAUAUGCAUUCGUGCUUCGGCACGUAAGGUCACAUGAGGAUCACCCAUGUAGAAGGCGACCAGU”, the “apparent Kd” value under setting [1] is 0.0182 µM and the “apparent Kd” value under setting [2] stood at 0.0369 µM.

For the sequence “CAGGUCUGAGGAUAUCCAUCUUCAUACAUGAGGAUCACCCAUGUUUACCUUUGGGUUUUUGGAGAAGGCAGUUUUU”, the “apparent Kd” value is 0.188 µM under setting [1] and 0.243 µM under setting [2].

As to “GGGAAGGGCGGAGGAUAUCGACAUGAGGAUCACCCAUGUAUCACCCAUGUAUGAGAAGGUUGGAAGGAUUAAAACGUGAGGGUC”, the “apparent Kd” value runs as follows: under setting [1], 0.0576 µM; under setting [2], 0.0443 µM. Taken in the same sequence, the figures for “CCGGCCGCCGUGAGGAUAUGCCCGCGCGCCCGCGGGCAGAAGGCACAUGAGGAUCACCCAUGUCCUGCGGUCCC” were 0.0201 µM and 0.119 µM. Taken in the same sequence, the figures for “UUAAAUCAUGUAGGAUAUGCAUGGCGAAGCUACGCAGAAGGACAUGAGGAUCACCCAUGUUAUAGGUACCCAGUUCGGUGCCAA” were 0.115 µM and 0.2 µM. Taken in the same sequence, the figures for “UUAUUAUAUGUAGGAUAUGCAUAUAAUUAUUGUGCAGAAGGACAUGAGGAUCACCCAUGUAUAUUAUUAUUAUAUAUUAUAUAU” were 0.0249 µM and 0.0143 µM. Regarding “AGCGUGUAAGGAUAUACGUCGGAUAGCGAAUGCUGUCCGUAGUAGAAGGUACAUGAGGAUCACCCAUGUGUCCA”, the “apparent Kd” value under setting [1] worked out at 0.0251 µM and the “apparent Kd” value under setting [2] was found to be 0.0941 µM. For the sequence “CGCUACGUUUCGUAGCAGUGUCAUCGAGAAGGCCCUGACAUGAGGAUCACCCAUGUUGUUACAUGGGAGGAUAUCGAUGAUACA”, the “apparent Kd” value reads like this: under setting [3], 0.0128 µM; under setting [4], 0.00499 µM. As for “UAUUCUAGAUAGGAUAUACUUUUUUUUUUUUUCGUAGAAGGAUCUACAUGAGGAUCACCCAUGUUUUCAGCAGU”, the “apparent Kd” value under setting [1] came out at 0.0445 µM and the “apparent Kd” value under setting [2] came to 0.0384 µM. Consider “AAAAAACAUGAGGAUCACCCAUGUCAGGAUAUCCUAAAAAAAAAAAAAAAAAAAAAAAGGAGAAGGGACAUAAA”, for which the “apparent Kd” value is 0.119 µM under setting [1] and 0.309 µM under setting [2]. As for “UUUGGGUCAGGAUAUUGUUAGUUUAGUUGUUUGUAUUAGUUCGAGAAGGGACAUGAGGAUCACCCAUGUGGUUA”, the “apparent Kd” value under setting [1] worked out at 0.0705 µM and the “apparent Kd” value under setting [2] was found to be 0.0775 µM. For “UCCAAAUCGUAGAAGGGUGACAUGAGGAUCACCCAUGUGCAGCAGCCGUGAAUGGCCAUGCUGCCACAGGAUAUACGAUGGAGU”, the “apparent Kd” value by setting is: under setting [3], 0.049 µM; under setting [4], 0.043 µM. For the sequence “UAUAUAUAGUAAGGAUAUGUAAUUGUUUUAUAAACAGAAGGUACUGACAUGAGGAUCACCCAUGUUUUAGUGUGGGCAUGUAGA”, the “apparent Kd” value runs as follows: under setting [1], 0.0574 µM; under setting [2], 0.0788 µM. With “AUUGUGUGAGGAUAUUAAUAGUAAAUGAAUAGAAUUGUGAUUGAGAAGGCACAUGAGGAUCACCCAUGUUCCUU”, the “apparent Kd” value was 0.019 µM under setting [1] and 0.0174 µM under setting [2]. On to “GGACGUCACAUUAACAUGAGGAUCACCCAUGUGAAAACACAUGAGGAUAUGGAUCCUAAUUGGAUCCAGAAGGCAUGGACGUCC”, for which the “apparent Kd” value under setting [4] was found to be 0.0066 µM. As to “ACUAUACGAGGAUAUACUGUCGGGCCUCGGACAUACAUACGACAUGAGGAUCACCCAUGUAGAAGGCGUUUACU”, the “apparent Kd” value came to 0.0304 µM under setting [1] and 0.0684 µM under setting [2]. Taken in the same sequence, the figures for “GUAGAGGAUUGAGGAUAUGCAGAGAGAUCAUGCGCGUCGCGCACAUGAGGAUCACCCAUGUAAGAGCAGAAGGUAACUAUGAAC” were 0.0668 µM and 0.0434 µM. “GUAGAGUAGUGAGGAUAUACGAGUACGAUAGUACGGCGAUCCAAUAAUACAUGAGGAUCACCCAUGUAGAAGGCACUUCUCUAC”: the “apparent Kd” value under setting [1] came to 0.00853 µM and the “apparent Kd” value under setting [2] was 0.0987 µM.

With “AUAAAUCAUGUAGGAUAUGCGUGGCGAAGCUAUGCAGAAGGACAUGAGGAUCACCCAUGUCAUUCCGUCUGCGUACAGACGGAA”, the “apparent Kd” value reads like this: under setting [1], 0.0345 µM; under setting [2], 0.308 µM. Regarding “GCACUGACAGGAUAUACAUGAGGAUCACCCAUGUGACCCUUACAGUACUCGCGUACUGGUAGAAGGGUCUGUGC”, the “apparent Kd” value under setting [2] is 0.14 µM. For “UCCCUAAGGCGGACCGACCAUACAUGAGGAUCACCCAUGUCGAGAAGGUGCUCACGGGUGGGUGGCAAGGAUAUCGGGUCGGAA”, the “apparent Kd” value under setting [3] came out at 0.0698 µM and the “apparent Kd” value under setting [4] came to 0.0365 µM. In the same order, the values of “UUUUACUAGUAAGGAUAUAUUAGCGAUUAGCUUGUAGAAGGUACAGUCUUAUGUAUAACAUGUUAACAUGAGGAUCACCCAUGU” are 0.052 µM and 0.0342 µM.

For “UCGAUGCUAGGAUAUACUUAUAAAACCACUGUAGAGUCCUCACAUGAGGAUCACCCAUGUAGAAGGAGCAUCUA”, the “apparent Kd” value by setting is: under setting [1], 0.0259 µM; under setting [2], 0.0464 µM. Taken in the same sequence, the figures for “GACGGAUGUAUAGGAUAUGCUGAGGAAUACUCAGCAGAAGGAUACAUGAGGAUCACCCAUGUAAUAAUAAUAAUAAUAACCGUC” were 0.0124 µM and 0.0275 µM. Taken in the same sequence, the figures for “AAAACGUGAGGAUAUCCAAUAUAUGACAUGAGGAUCACCCAUGUUUCCACUCGUACCUCCGGAGAAGGCACAAUUU” were 0.0512 µM and 0.0417 µM.

Regarding “CCAUUCAGAGGAUAUGCGCAUAGAUAAGACUUUGUUUCUUAACAUGAGGAUCACCCAUGUAGAAGGCUGUACCC”, the “apparent Kd” value came out at 0.0241 µM under setting [1] and 0.021 µM under setting [2]. In the same order, the values of “GGGCCCGGUGUGAGGAUAUUGGGUCUGAAAGGGCUCGAGAAGGCACAUGAGGAUCACCCAUGUAAGCCGGGCCC” are 0.0167 µM and 0.0137 µM. Consider “GAGAAUACACUCGUCUCCGCUCAACCAGAAGGGCAUGAUAAUAUUACAUGAGGAUCACCCAUGUUGCAGGAUAUGGUGAGCCUC”, for which the “apparent Kd” value is 0.141 µM under setting [3] and 0.0589 µM under setting [4]. Regarding “GAUAUAGAGCAGGAUAUCUUAGAUAUGUAAUAAAGAGAAGGGCUCACAUGAGGAUCACCCAUGUGGUCCUAGAU”, the “apparent Kd” value under setting [1] turned out to be 0.0185 µM and the “apparent Kd” value under setting [2] is 0.113 µM.

On to “GUUGUGCGAGGAUAUAUGUGAGGUUUGCCUCAACAGGUAAUACAUGAGGAUCACCCAUGUAGAAGGCGCAUGAG”, for which the “apparent Kd” value is, setting by setting: under setting [1], 0.102 µM; under setting [2], 0.589 µM.

“CCGGAAACGGGUAGCCUGACAUGAGGAUCACCCAUGUGAUCCUAGGAUAUGGAUCCUAAUUGGAUCCAGAAGGAGGUUGGCUAC”: the “apparent Kd” value is 1.28 µM under setting [3] and 0.368 µM under setting [4].

Regarding “UGGUAUUAGGGAGGAUAUGGGAAGAUACAUGAGGAUCACCCAUGUUUAAGAAUGCCGAGAGGCAACUAGAAGGCCCUAGUACCU”, the “apparent Kd” value was 0.5 µM under setting [3] and 0.0203 µM under setting [4]. In the case of “GUCAGGAAUGUAGGAUAUCGUCAGGAUAACUGGCGAGAAGGACAUGAGGAUCACCCAUGUAAAAUGAAAGAUAAUAAACCUGGC”, the “apparent Kd” value under setting [1] is 0.0193 µM and the “apparent Kd” value under setting [2] is 0.0311 µM. With “AUGCUAGUGUGAGGAUAUACAUGAGGAUCACCCAUGUGUCCGAAGAACGGGACAUGACGUUCGUCGUAGAAGGUACAUUAGCAU”, the “apparent Kd” value was determined as 0.0187 µM under setting [1] and 0.0468 µM under setting [2]. Taken in the same sequence, the figures for “GUCCCGUCUAGCUUCAGCACAUGAGGAUCACCCAUGUCCUAGAGAAGGGCCUAGAGUUAUCAAAGGCAGGAUAUCUGCACAUGG” were 0.0307 µM and 0.0477 µM. With “AAAGUCUAUUGAGGAUAUCGUUAUCAAAGAUAAUGAGAAGGCAAACAAUCAUGAGGACAUGAGGAUCACCCAUGUUGUGACCAU”, the “apparent Kd” value is, setting by setting: under setting [3], 0.0223 µM; under setting [4], 0.0134 µM. Consider “UGUCAAGCAGGAUAUGCACGUAAUAACAUGAGGAUCACCCAUGUGACCGAUUUAUAUUUUGCAGAAGGGCUUGUUU”, for which the “apparent Kd” value worked out at 0.0797 µM under setting [1] and 0.0782 µM under setting [2]. In the case of “GGGUGACAUGAGGAUCACCCAUGUGAGGAUAUCUGGAUACUCUUUAUUUUAGAUAUCCAGAGAAGGCACACCCU”, the “apparent Kd” value reads like this: under setting [1], 0.501 µM; under setting [2], 0.306 µM. Taken in the same sequence, the figures for “UAAUCAUGUCCGUAUGUUUUCAGAGAGGAUAUACAUGCGGGCACCUUAACAUGAGGAUCACCCAUGUAGAAGGCUCUGAAAAUG” were 0.0973 µM and 0.0225 µM. On to “AAAAAACAUGAGGAUCACCCAUGUCAGGAUAUCUGGAGAAACGGAAAGAAAAAGAAACGGAGAAGGGACAUAAA”, for which the “apparent Kd” value came out at 0.0411 µM under setting [1] and 0.048 µM under setting [2].

In general, apparent Kd refers to the concentration giving half-maximal binding under the conditions of the assay.
